Platelet DG rel: modulates dense granule release in human platelets; human platelet-rich plasma, SFLLRN dense granule ATP release, luminescence; AID 1663; inhibition, %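 (compounds screened at 7.5 µM in platelet-rich plasma)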; 300,000 compounds, 0.22% hits;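 active = mean replicate score, as percent of positive control, at or above 50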
SENP8 block-1: inhibitors of human SENP8 protease; recombinant SENP8, Nedd8 substrate fluorescence; inhibition, % at 20 µM; 360,000 compounds, 0.64% hits; in the data active = inhibition mostly above about 40%, no sharp cut-off; inactive = mostly below about 27%
Target sequence (Q96LD8 whole entry, looked up): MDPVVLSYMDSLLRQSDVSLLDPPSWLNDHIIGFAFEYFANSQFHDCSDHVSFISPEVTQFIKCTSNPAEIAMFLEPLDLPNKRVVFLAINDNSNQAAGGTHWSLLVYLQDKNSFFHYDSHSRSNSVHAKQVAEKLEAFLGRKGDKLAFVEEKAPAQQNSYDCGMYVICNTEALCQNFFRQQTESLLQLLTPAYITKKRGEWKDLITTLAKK
SENP6 inh: inhibitors of human SENP6 protease; Q9GZR1; 330,000 compounds, 1.8% hits; inhibition, % at 10 µM; Recombinant SENP6 catalytic domain, aminoluciferin luminescence;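 active = inhibition above about 50% at the single tested dose, limit read from the data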;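 note: plate controls were DMSO wells with enzyme for no effect and DMSO wells lacking enzyme for full effect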
SENP8 block-2: inhibitors of human SENP8 protease; purified SENP8, Z-RLRGG-aminoluciferin cleavage, luminescence; inhibition, % at 10 µM; 330,000 compounds, 1.2% hits; AID 2540; in the data active = inhibition above about 50%
SENP1 inh: blocks the human SENP1 SUMO protease catalytic domain; Q9P0U3; recombinant SENP1 catalytic domain, CyPet-SUMO1-YPet FRET cleavage; inhibition, % at 10 µM; 360,000 compounds, 0.21% hits; AID 624204;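 active = inhibition at least 30% at 10 µM, raw YFP signal under a set limit, fluorescence ratio 0.5 to 1.5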;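 note: 0% = enzyme with DMSO and 100% = no enzyme wells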
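Assay system – human recombinant His6-tagged SENP1 catalytic domain enzyme · Input – SENP1 enzyme, 20 pM final · Buffer or medium – Tris pH 8 buffer plus EDTA, NaCl, BME, BSA, NP40, catalase · Schedule – 50 min reaction at room temperature · Technique – FRET read of cyan and yellow fluorescence · Control set – no-enzyme wells low, DMSO-plus-enzyme wells high control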
SENP7 block: blocks the human protease SENP7; Q9BQF6; recombinant SENP7, Z-RLRGG-aminoluciferin luminescence, 40 min; inhibition, % at 5 µM; 330,000 compounds, 1.5% hits;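 active = inhibition above about 50% at the single test dose, limit read from the data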;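 note: plate controls were DMSO with enzyme for no effect and no enzyme buffer wells for full effect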
SENP8 confirm: confirmation of human SENP8 protease inhibitors; shares compounds with SENP7 block; Recombinant SENP8, Z-RLRGG-aminoluciferin luminescence, 60 min; inhibition, % at 12.5 µM; 6,200 compounds, 40% hits; AID 488912;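 active = mean inhibition across replicates above about 50%, limit read from the data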
SENP6 confirm: human SENP6 inhibition, confirmed; inhibition, % at 12.5 µM; 6,200 compounds, 58% hits; shares compounds with SENP7 block; recombinant SENP6, Z-RLRGG-aminoluciferin luminescence
SENP7 conf: human SENP7 inhibition, confirmed. recombinant SENP7, Z-RLRGG-aminoluciferin luminescence, 40 min. inhibition, % at 12.5 µM. AID 488917. 6,200 compounds, 69% hits. shares compounds with SENP7 block
Casp3 select: caspase-3 inhibition (SENP selectivity assay) | inhibition, % at 12.5 µM | 6,200 compounds, 60% hits | shares compounds with SENP7 block | purified caspase-3, Z-DEVD-aminoluciferin luminescence, 60 min;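 active = mean inhibition above about 50%, limit read from the data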;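 note: plate controls were enzyme with DMSO for no effect and wells without caspase-3 for full effect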
Target sequence (P42574 28-227 limits assumed): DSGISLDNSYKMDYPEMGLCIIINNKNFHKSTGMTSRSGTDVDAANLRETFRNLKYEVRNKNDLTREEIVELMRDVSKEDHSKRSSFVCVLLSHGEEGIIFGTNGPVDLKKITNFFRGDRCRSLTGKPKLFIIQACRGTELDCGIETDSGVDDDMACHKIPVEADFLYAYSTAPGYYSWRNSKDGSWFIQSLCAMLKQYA
Luc interf: interferes with luciferase luminescence in SENP counter-screen | shares compounds with SENP7 block | Pre-incubated SENP8/Z-RLRGG-aminoluciferin, luciferase luminescence interference | inhibition, % at 12.5 µM | 6,200 compounds, 39% hits;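 active = mean inhibition above about 50% when retested at one dose, limit read from the data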;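 note: plate controls were DMSO wells with completed reaction for no effect and substrate without enzyme for full effect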
* marks the source's active call; other numbers are inactive results; ? = inconclusive; nt = not tested or not shown. The list is not random: actives were taken first. Their share in the collection is about 2.6%.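 Rule for the calls, unless noted: active = mean inhibition above about 50% in the one-dose retest (limit read from the data); inactive = the rest.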

SMILES	Platelet DG rel	SENP8 block-1	SENP6 inh	SENP8 block-2	SENP1 inh	SENP7 block	SENP8 confirm	SENP6 confirm	SENP7 conf	Casp3 select	Luc interf
CCOC(=O)c1nc(N/N=C/c2ccccc2)sc1Br	-2	-19	13	0	0	18	nt	nt	nt	nt	nt
CCOC(=O)c1c(C)[nH]c(C(=O)COC(=O)c2oc3ccccc3c2C)c1C	1	37	7	0	0	4	nt	nt	nt	nt	nt
Cc1c(C(=O)N2CCC(C)CC2)oc2ccc(S(=O)(=O)N3CCC4(CC3)OCCO4)cc12	2	8	6	3	1	75*	6	8	7	3	2
CC(C)(C)C(=O)OCc1nc(-c2ccc3c(c2)OCCO3)cs1	13	14	89*	86*	0	88*	90*	90*	71*	77*	59*
Cc1ccccc1NC(=O)c1cnc2ccccn2c1=O	13	-17	58*	39	-1	74*	55*	61*	52*	75*	18
Cc1ccc(NC(=O)c2ncn(CCCNCC3CCCO3)n2)cc1C (centres undefined)	nt	1	nt	nt	-2	nt	nt	nt	nt	nt	nt
Cc1ccc(O)c(-c2cc(-c3cccc(F)c3)n[nH]2)c1	-1	4	-10	5	-2	16	nt	nt	nt	nt	nt
N#CC(=C1CCCC1)c1nc(-c2ccccc2O)cs1	10	5	86*	63*	-1	90*	9	33	40	53*	55*
O=C(Nc1nc2ccccc2[nH]1)c1cccc(Br)c1	-6	-11	-17	3	0	57*	-6	1	3	34	10
Cc1nn(-c2ccccc2)c(Cl)c1/C=N/NC(=O)OC(C)(C)C	-1	1	-15	-9	3	-12	nt	nt	nt	nt	nt
O=C(Nc1cccnc1)c1ccc(-c2ccccc2)cc1	10	18	33	66*	1	82*	51*	70*	96*	75*	37
CCOC(=O)Nc1ccc(Oc2ccccc2)cc1	-4	8	12	5	1	12	nt	nt	nt	nt	nt
Cc1ccc(S(=O)(=O)NN/C(=N/S(=O)(=O)c2ccccc2)c2ccccc2)cc1	2	2	-11	-11	2	-3	nt	nt	nt	nt	nt
C=CCC1CCCCC12NC(=O)N(c1ccccc1)N2 (centres undefined)	5	18	2	1	-2	1	nt	nt	nt	nt	nt
C/C(=N\NC(=O)CCc1ccccc1)C1C(=O)c2ccccc2C1=O	0	15	-15	20	3	26	nt	nt	nt	nt	nt
CNC(=O)COC(=O)c1ccc(-c2nc3ccccc3s2)s1	34	-282	97*	93*	-6	97*	26	31	51*	52*	32
COc1cc(/C=N/Nc2nc3ccccc3s2)cc([N+](=O)[O-])c1O	12	42*	11	58*	1	32	5	15	4	14	1
c1ccc(C2=NN(c3ccccc3)CC2)cc1	?	-450	6	57*	-133	59*	13	24	32	40	37
C=CCOc1cccc(/C=C/c2nc3ccccc3c(=O)[nH]2)c1	5	-35	37	28	0	82*	-10	4	12	17	13
CC(=O)c1ccc(S(=O)(=O)N(C)CC(=O)NCc2ccco2)cc1	nt	10	2	5	1	1	nt	nt	nt	nt	nt
O=C(Cc1cccc(NC(=O)C2CCN(C(=O)C3CCCC3)CC2)c1)Nc1cccc(C(=O)N2CCOCC2)c1	nt	18	nt	nt	2	nt	nt	nt	nt	nt	nt

Screening results (PubChem BioAssay)
